Measured values: ChEMBL document CHEMBL1240335, “Integrating high-content screening and ligand-target prediction to identify mechanism of action” (Nat Chem Biol, 2008)
Activity calls are given as the source filed them. The calls are words filed in the database; no cut-off is given here.

Experiments:
Type in all cases: functional, cell-based
[1] = system: HeLa; assay: Cytotoxicity against human HeLa cells assessed as inhibition of DNA replication by imaging analysis
In short: (§1)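 HeLa cells (2,000 per well, DMEM with 10% FBS) were plated overnight, then treated with compound at 10 μM final for 20 h at 37 °C, in duplicate. Cells were pulsed 40 min with 500 nM EdU and fixed in 3.7% paraformaldehyde. Replication was read by rhodamine-azide click labelling, mitosis by anti-phosphohistone H3 Ser10/Cy5, and DNA by Hoechst. Automated 10× imaging scored ≥500 cells per well.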

[2] = system: HeLa; assay: Inhibition of mitosis in human HeLa cells by imaging analysis; in short: as §1
[3] = system: HeLa; assay: Induction of cell cycle arrest in human HeLa cells assessed as accumulation at G1 arrest at 10 uM after 20 hrs by Hoescht 33342 staining
In short: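 HeLa cells plated at 2,000 per well in DMEM with 10% FBS and penicillin/streptomycin, grown overnight, then treated at a final 10 μM (diluted from 10 mM DMSO stock) for 20 h at 37 °C in duplicate. Pulsed 40 min with 500 nM EdU, fixed in 3.7% paraformaldehyde, stained with Hoechst 33342, anti-phosphoH3 Ser10 and rhodamine-azide. Imaged by automated microscopy at 10×; ≥500 cells scored per well.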

C[C@@H]1C[C@H]2[C@@H]3CCC4=CC(=O)C=C[C@]4(C)[C@@]3(F)[C@@H](O)C[C@]2(C)[C@@]1(O)C(=O)CO
inhibition [1]: Active | inhibition [2]: Active

C[C@@H]1O[C@@H](O[C@H]2C[C@@H](O)[C@]3(CO)[C@H]4[C@H](O)C[C@]5(C)[C@@H](C6=CC(=O)OC6)CC[C@]5(O)[C@@H]4CC[C@]3(O)C2)[C@H](O)[C@H](O)[C@H]1O
inhibition [1]: Active | inhibition [2]: Active

CCCCCC[C@H]1CC[C@@](O)([C@@](C)(O)C(=O)N[C@@H]2C(=O)N3NCCC[C@@H]3C(=O)N(O)[C@@H](COC)C(=O)NCC(=O)N3NCCC[C@H]3C(=O)N(O)[C@H](C)C(=O)O[C@H]2C)OC1C (some centres undefined)
Activity [3]: Active

C[C@]12C=CC(=O)C=C1CC[C@H]1[C@@H]3C[C@@H](O)[C@](O)(C(=O)CO)[C@@]3(C)C[C@H](O)[C@@]12F
inhibition [1]: Active | inhibition [2]: Active

C#C[C@]1(O)CC[C@H]2[C@@H]3CCC4=Cc5oncc5C[C@]4(C)[C@H]3CC[C@@]21C
inhibition [1]: Active | inhibition [2]: Active

C[C@@H]1C[C@@H]([C@H](O)CC2CC(=O)NC(=O)C2)C(=O)[C@@H](C)C1
inhibition [1]: Active | inhibition [2]: Active

CC(=O)[C@H]1CC[C@H]2[C@@H]3CCC4=CC(=O)CC[C@]4(C)[C@H]3CC[C@]12C
inhibition [1]: Active | inhibition [2]: Active

CC1=C2O[C@]3(O)C=C2C(=C(O)C1=O)[C@@H]1O[C@H](CC[C@H](C)/C=C(\C)C[C@@H](C)C[C@@H]3C)[C@H](C)[C@H](O)[C@H]1C
Activity [3]: Active

CC(C)[C@H]1CC[C@@](O)(CCl)[C@H]2C(=O)OCC(C(=O)O)=C[C@H]12
Activity [3]: Active

C[C@H]1O[C@@H](O[C@H]2[C@@H](O)C[C@H](O[C@H]3[C@@H](O)C[C@H](O[C@H]4CC[C@@]5(C)[C@H](CC[C@@H]6[C@@H]5C[C@@H](O)[C@]5(C)[C@@H](C7=CC(=O)OC7)CC[C@]65O)C4)O[C@@H]3C)O[C@@H]2C)C[C@H](O)[C@@H]1O
inhibition [1]: Active | inhibition [2]: Active

C[C@]12CC[C@H](O)C[C@H]1CC[C@@H]1[C@@H]2CC[C@]2(C)[C@@H](C3=CC(=O)OC3)CC[C@]12O
inhibition [1]: Active | inhibition [2]: Active

CCC(=O)O[C@]1(C(=O)CCl)[C@@H](C)C[C@H]2[C@@H]3CCC4=CC(=O)C=C[C@]4(C)[C@@]3(F)[C@@H](O)C[C@@]21C
inhibition [1]: Active | inhibition [2]: Active

COC[C@H]1C(=O)NCC(=O)N2NCCC[C@H]2C(=O)N(O)[C@H](C)C(=O)O[C@@H](C(C)C)[C@H](NC(=O)[C@](C)(O)[C@]2(O)CC[C@@H](CC(C)C)[C@H](C)O2)C(=O)N2NCCC[C@@H]2C(=O)N1O
Activity [3]: Active

CC[C@H]1CN2CCc3cc(OC)c(OC)cc3[C@@H]2C[C@@H]1C[C@H]1NCCc2cc(OC)c(OC)cc21
inhibition [1]: Active | inhibition [2]: Active
